# SUMO1-SIM PPI – modulators of SUMO1 protein-protein interactions, primary screen, biochemical, uHTS | Small ubiquitin-related modifier 1 (Homo sapiens), P63165 | SUMO1 binding to a labelled peptide, TR-FRET, 1 h | inhibition, % at 20 µM | 360,000 tested, 0.33% active; in the data active means inhibition above about 37%
# Target sequence (P63165 whole entry, looked up): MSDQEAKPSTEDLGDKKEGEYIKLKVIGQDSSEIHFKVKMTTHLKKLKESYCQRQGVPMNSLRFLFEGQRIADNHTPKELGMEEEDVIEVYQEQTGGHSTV
# STEP inh – STEP phosphatase inhibitors, primary screen, biochemical, fluorescence intensity, uHTS. Tyrosine-protein phosphatase non-receptor type 5 (Homo sapiens), P54829. recombinant STEP, OMFP fluorogenic substrate. inhibition, % at 20 µM. 360,000 tested, 0.25% active;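 active means inhibition at 20 µM, scaled per plate between control wells, above about 37%, limit read from the data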;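 further: 0% = DMSO with enzyme and substrate and 100% = substrate only without enzyme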
#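 Assay system: isolated STEP enzyme / Timing: 20 min at room temperature, dark / Doses: 20 µM, 1% DMSO / Technique: fluorescence intensity, excitation 480 nm, emission 540 nm / Reagent: fluorogenic phosphatase substrate OMFP at 25 µM final / Measure: percent inhibition scaled to no-enzyme and uninhibited-enzyme controls, plate-pattern corrected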
# Scp-1 inhibitor – Scp-1 phosphatase inhibitors, primary screen, biochemical, colorimetric, uHTS; Recombinant Scp1, phosphopeptide, malachite green phosphate absorbance; 340,000 tested, 0.88% active; inhibition, % at 20 µM; Carboxy-terminal domain RNA polymerase II polypeptide A small phosphatase 1 (Homo …; AID 493091, 2011;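 active means inhibition above about 50% at 20 µM, limit read from the data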;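 further: plate controls were DMSO wells with enzyme for no effect and wells lacking enzyme for full effect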
# Target sequence (Q9GZU7 76-261 limits assumed): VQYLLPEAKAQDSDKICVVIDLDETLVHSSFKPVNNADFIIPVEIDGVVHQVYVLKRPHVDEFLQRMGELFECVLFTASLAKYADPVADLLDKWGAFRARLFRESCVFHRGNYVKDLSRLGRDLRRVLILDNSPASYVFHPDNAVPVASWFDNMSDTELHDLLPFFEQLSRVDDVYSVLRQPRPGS
#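 Times: enzyme reaction 45 min at room temperature, colour 5 min, stabilisation 30 min. Material: SCP-1 catalytic fragment, aa 76-261. Medium: Acidic Tris acetate buffer with magnesium and detergent. Signal: colorimetric free-phosphate detection, absorbance 630 nm. Read-out basis: % inhibition of SCP-1 phosphate liberation. Reagent: Phosphorylated 17-residue peptide substrate.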
# DNMT1 block – human DNMT1 methyltransferase inhibitors, primary screen, biochemical, molecular beacon, fluorescence, HinP1I cleavage, uHTS. DNA (cytosine-5)-methyltransferase 1 (Homo sapiens), P26358. inhibition (reported as % activation of signal), % at 10 µM. 360,000 tested, 0.83% active; in the data active means inhibition above about 50%
# LMPTP inh – LMPTP phosphatase inhibitors, primary screen, biochemical, fluorescence intensity, uHTS. Low molecular weight phosphotyrosine protein phosphatase (Homo sapiens), P24666. 360,000 tested, 0.22% active. recombinant LMPTP-A, OMFP fluorogenic substrate. inhibition, % at 20 µM;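 active means compounds that cut the enzyme signal by at least half of the control window in the single-dose screen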;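 further: plate controls were DMSO wells with enzyme plus substrate for no effect and substrate without enzyme for full effect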
# Target sequence (P24666 whole entry, looked up): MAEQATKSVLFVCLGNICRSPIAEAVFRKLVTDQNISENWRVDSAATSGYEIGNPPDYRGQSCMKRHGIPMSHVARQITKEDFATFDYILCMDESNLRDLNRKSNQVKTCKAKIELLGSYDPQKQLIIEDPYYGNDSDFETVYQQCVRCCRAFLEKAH
#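 Test system: LMPTP-A phosphatase enzyme; input: 0.625 nM LMPTP-A final; reagent: OMFP substrate, 400 µM final; compound dosing: 20 µM single dose, 3% DMSO; incubation: 50 min dark incubation at room temperature; measured by: endpoint fluorescence intensity from OMFP dephosphorylation; measure: % inhibition relative to no-enzyme and uninhibited control wells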
# Scp-1 conf – Scp-1 phosphatase inhibitors, retest, confirmation, biochemical, colorimetric, single concentration; shares compounds with Scp-1 inhibitor; inhibition, % at 20 µM; recombinant SCP-1 catalytic domain, phosphate release, malachite green absorbance; 2,500 tested, 61% active;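 further: plate controls were DMSO with enzyme for no effect and buffer wells lacking enzyme for full effect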
# Scp-1 MG ctr – colorimetric readout interference by compounds, confirmation, artefact control for Scp-1 inhibitor project, biochemical, single concentration. shares compounds with Scp-1 inhibitor. Colorimetric interference counterscreen, malachite green absorbance 630 nm. apparent inhibition (interference), % at 20 µM. 2,500 tested, under 10 active;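 further: compounds added after enzyme reaction finished so only phosphate colour detection is probed; plate controls were DMSO wells with completed Scp-1 reaction for no effect and substrate wells lacking enzyme for full effect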
# Scp-1 Tm shift – Scp-1 binding by thermal shift, confirmation, orthogonal assay for Scp-1 inhibitor project, biophysical, differential scanning fluorimetry. shares compounds with Scp-1 inhibitor. Recombinant SCP1, Sypro Orange thermal shift Tm. thermal shift relative to vanadate control, % at 40 µM. 1,500 tested, 25% active;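 active means substances whose mean melting-temperature shift, as a percentage of the reference inhibitor's shift, reaches about 5.3%, limit read from the data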;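 further: 0% = Tm of DMSO wells and 100% = Tm with sodium orthovanadate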
# Numbers without * were called inactive; / = not tested or not shown. Most compounds without a hit are left out; they make up all but 1.7% or so of the library.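 How the source made its calls, unless noted: active means inhibition of at least 30% at 20 µM; inactive means the rest.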
SMILES,SUMO1-SIM PPI,STEP inh,Scp-1 inhibitor,DNMT1 block,LMPTP inh,Scp-1 conf,Scp-1 MG ctr,others
Cc1cccc(C(=O)Nc2c(C(=O)N(C)C)cnn2-c2ccccc2)c1,3,0,0,0,0,/,/,
COC(=O)Cn1c(=NC(=O)c2cc(-c3cccs3)nc3ccccc23)sc2cc(S(N)(=O)=O)ccc21,-6,-4,4,-21,3,/,/,
O=C(O)CCCC(=O)N1CCN(c2nc(-c3ccccc3Cl)c3cc(Br)ccc3n2)CC1,0,1,-4,-1,1,/,/,
O=C(COC(=O)c1ccc(Cl)c(S(=O)(=O)N2CCCC2)c1)NCc1ccccc1,5,10,50*,12,7,41*,-4,Scp-1 Tm shift=-1
N#Cc1c(N2CCN(c3ccc(F)cc3)CC2)nc(N)c2c(N)nc3c(c12)CC(=O)N3C1CC1,18,9,-2,-21,4,/,/,
CCN(CC)C(=O)[C@H]1C[C@H](CC(=O)NCc2ccc(OC)c(OC)c2)C(=O)N2CCc3c([nH]c4ccc(Cl)cc34)[C@]12C,2,0,-4,-9,0,/,/,
CCOC(=O)Cc1csc(SCC(=O)NC2CCC(C)CC2)n1 (stereo not drawn),-24,0,0,-3,-7,/,/,
CC1(C(=O)Nc2ccc3c(c2)OCCO3)CN(S(C)(=O)=O)CC(=O)N1CC(F)(F)F (stereo not drawn),-2,/,/,/,-1,/,/,
C[N+](C)(C)c1ccc(/C=N/Nc2nc(Cl)c(C#N)c(Cl)c2Cl)cc1,-15,3,53*,4,4,19,-1,
O=C(N/N=C/c1ccncc1)c1ccc(NC(=O)c2cccc(Cl)c2)cc1,5,31,68*,-11,10,35*,-16,Scp-1 Tm shift=15*
O=C(NNC(=O)c1ccccc1C(F)(F)F)c1csc(N2CCOCC2)n1,-1,-2,-5,2,0,/,/,
CCOC(=O)C1=C(C)N(C[C@@H]2CC[C@@H](Cc3ccc(-c4ccccc4)cc3)O2)C(=O)NC1c1ccc(C(F)(F)F)cc1 (stereo partly drawn),1,0,-1,-7,3,/,/,
O=C(Cc1ccccc1)Nc1ccc(N2CCOCC2)cc1,-1,-3,2,-4,-1,/,/,
O=C(NCc1ccco1)c1nc2c(nnn2Cc2ccccc2Cl)c(=O)[nH]1,3,6,-6,2,0,/,/,
N#Cc1ccccc1OCC(=O)OCC(=O)N1CCCC1,-4,-4,-8,0,-1,/,/,
N=C1/C(=C\c2ccc(OC(=O)c3ccc(F)cc3)cc2)C(=O)N=C2SC(N3CCOCC3)=NN12,-3,2,66*,8,1,56*,-2,Scp-1 Tm shift=1
Nc1c(C(=O)O)ccc2c1C(=O)c1ccccc1C2=O,10,8,0,-1,9,/,/,
CC(/C=C/c1ccccc1F)=N\NC(=O)c1ccc(Cl)cc1,0,-2,52*,1,0,-14,-14,
O=C(c1ccc(CNS(=O)(=O)c2ccc(Br)cc2)cc1)N1CCCC1,-3,0,0,-2,1,/,/,
CCCCC1=CC2=C(c3ccco3)C(=O)C(C)(OC(=O)c3ccc(OC)cc3)C(=O)C2=CN1Cc1ccc2c(c1)OCO2 (stereo not drawn),-7,1,63*,26,23,5,0,
O=C(Nc1cccc(-c2cn3ccccc3n2)c1)c1cc2ccccc2oc1=O,-6,81*,3,43,75*,/,/,
C[n+]1cnc(-c2ccccc2)cc1-c1ccccc1,-23,-3,101*,2,1,86*,-12,Scp-1 Tm shift=-20
COC(=O)CCCN1C(=O)c2cccc3cccc(c23)C1=O,-27,0,-4,3,-2,/,/,
O=C(NNC(=O)c1ccccc1Cl)c1cccs1,3,1,76*,0,1,-21,-16,
CC(Oc1cccc([N+](=O)[O-])c1)C(=O)NCCC1=CCCCC1 (stereo not drawn),-18,1,59*,-5,0,-13,-14,
SMILES,SUMO1-SIM PPI,STEP inh,Scp-1 inhibitor,DNMT1 block,LMPTP inh,Scp-1 conf,Scp-1 MG ctr,others
CCOC(=O)CSc1[nH]c(=O)cc(C)c1C#N,-2,-2,50*,1,-1,-27,-22,
O=c1[nH]nc(CNc2ccc(C(F)(F)F)cc2)c2ccccc12,4,0,4,0,0,/,/,
COc1ccc(Br)cc1/C=c1\sc2nc(-c3ccco3)nn2c1=O,37,12,88*,106*,19,/,/,
CC(=O)Nc1nc2c(ccc3ccccc32)s1,6,-2,72*,-4,-1,6,-8,
O=c1cc(O)cc2n1CCC2,1,0,/,6,-1,/,/,
O=C(Nc1ccc(Br)cc1)c1cc(-c2cccs2)on1,2,2,4,14,6,/,/,
C=CCn1c(SCc2nc3sc(C(=O)O)c(C)c3c(=O)[nH]2)nnc1-c1ccccc1,6,-1,26,7,0,/,/,
NC(=O)C1(N2CCCCC2)CCN(C(=S)Nc2ccccc2)CC1,5,18,-1,0,-1,/,/,
CCC(=O)c1ccc(OCC(=O)Nc2cc(S(=O)(=O)N3CCCCC3)ccc2N2CCN(CC)CC2)cc1,9,0,106*,0,-2,-18,-14,
Cc1cccc(C)c1NC(=O)NC1(C(=O)N2CCN3CCCC3C2)CCCCC1 (stereo not drawn),6,0,70*,2,-1,-17,-13,
CCOc1ccccc1NC(=O)C(OC(=O)C1CC1)c1ccccc1 (stereo not drawn),2,0,-5,3,5,/,/,
O=C(CSCc1c(F)cccc1Cl)NCc1cccnc1,3,1,-5,5,-1,/,/,
O=C(Nc1ccc(S(=O)(=O)Nc2nccs2)cc1)c1ccncc1,-4,-3,/,3,-1,/,/,

# Bioassay records (PubChem BioAssay)
